Measured values published in ChEMBL document CHEMBL1136717, “Trypanocidal activity of conformationally restricted pentamidine congeners” (J Med Chem, 2003).
Active and inactive are the calls of the source. No cut-off for these calls is given here.

Legend:
[1] = tested on: Trypanosoma brucei rhodesiense; assay: In vitro inhibitory concentration against mouse infected with Trypanosoma brucei rhodesiense (KETRI 269)
[2] = tested on: Calf thymus DNA; assay: DNA binding affinity using calf thymus DNA.; assay type: nucleic-acid assay; conditions: Bos taurus
Procedure, shortened: (§1)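 Thermal denaturation of calf thymus DNA or poly(dA-dT) at a 1:5 compound to base pair ratio. Binding affinity is reported as ΔTm, the shift in the midpoint (Tm) of the melting curve.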

[3] = tested on: Nucleic Acid; assay: DNA binding affinity using poly(dA-dT).; assay type: nucleic-acid assay
Procedure, shortened: as §1

[4] = tested on: Trypanosoma brucei; assay: In vitro inhibitory concentration against mice infected with Trypanosoma brucei pentamidine-sensitive strain (EATRO Lab 110).; assay type: functional, organism-based
[5] = tested on: Trypanosoma brucei; assay: In vitro inhibitory concentration against mouse infected with Trypanosoma brucei rhodesiense (kETRI 243As-10-3); assay type: functional, organism-based
[6] = tested on: Trypanosoma brucei; assay: In vitro inhibitory concentration against mice infected with Trypanosoma brucei rhodesiense (KETRI 243).; assay type: functional, organism-based
[7] = tested on: Mus musculus; assay: Ratio of number of cured to that of total after intraperitoneal administration (5.0 mg/kg) once a day for 3 days in mouse infected with Trypanosoma brucei (EATRO Lab 110); (3/3 of animals were cured); assay type: functional, organism-based
[8] = tested on: Mus musculus; assay: Ratio of number of cured to that of total after intraperitoneal administration (1.0 mg/kg) once a day for 3 days in mouse infected with Trypanosoma brucei (EATRO Lab 110); (0/3 of animals were cured); assay type: functional, organism-based
[9] = tested on: Mus musculus; assay: Ratio of number of cured to that of total after intraperitoneal administration (25 mg/kg) once a day for 3 days in mouse infected with Trypanosoma brucei (EATRO Lab 110); (0/3 of animals were cured); assay type: functional, organism-based
[10] = tested on: Mus musculus; assay: Ratio of number of cured to that of total after intraperitoneal administration (10.0 mg/kg) once a day for 3 days in mouse infected with Trypanosoma brucei (EATRO Lab 110); (3/3 of animals were cured); assay type: functional, organism-based
[11] = tested on: Trypanosoma brucei; assay: Mean survival dose (1.0 mg/kg) after intraperitoneal administration once a day for 3 days in mouse infected with Trypanosoma brucei (EATRO Lab 110); assay type: functional
Procedure, shortened: (§2)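 Female Swiss-Webster mice (20 g) infected ip with 2.5×10^5 trypanosomes from rat blood; treatment began 24 h later. Drug dissolved in distilled water, given ip once daily for 3 days, three mice per dose. Tail blood smears checked weekly. MSD is the mean survival of mice dying of infection, excluding cures. Cure means survival >30 days beyond the last control death with a clear smear.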

[12] = tested on: Mus musculus; assay: Ratio of number of cured to that of total after intraperitoneal administration (2.5 mg/kg) once a day for 3 days in mouse infected with Trypanosoma brucei (EATRO Lab 110); (3/3 of animals were cured); assay type: functional, organism-based
[13] = tested on: Trypanosoma brucei; assay: Mean survival dose (25.0 mg/kg) after intraperitoneal administration once a day for 3 days in mouse infected with Trypanosoma brucei (EATRO Lab 110); Compound was toxic.; assay type: functional
Procedure, shortened: as §2

[14] = tested on: Trypanosoma brucei; assay: Mean survival dose (10.0 mg/kg) after intraperitoneal administration once a day for 3 days in mouse infected with Trypanosoma brucei (EATRO Lab 110); assay type: functional
Procedure, shortened: as §2

[15] = tested on: Mus musculus; assay: Ratio of number of cured to that of total after intraperitoneal administration (25 mg/kg) once a day for 3 days in mouse infected with Trypanosoma brucei (EATRO Lab 110);(3/3 of animals were cured); assay type: functional, organism-based
[16] = tested on: Mus musculus; assay: Ratio of number of cured to that of total after intraperitoneal administration (5.0 mg/kg) once a day for 3 days in mouse infected with Trypanosoma brucei (EATRO Lab 110); (0/3 of animals were cured); assay type: functional, organism-based
[17] = tested on: Mus musculus; assay: Ratio of number of cured to that of total after intraperitoneal administration (10.0 mg/kg) once a day for 3 days in mouse infected with Trypanosoma brucei (EATRO Lab 110); (1/3 of animals were cured); assay type: functional, organism-based
[18] = tested on: Trypanosoma brucei; assay: Mean survival dose (5.0 mg/kg) after intraperitoneal administration once a day for 3 days in mouse infected with Trypanosoma brucei (EATRO Lab 110); assay type: functional
Procedure, shortened: as §2

[19] = tested on: Trypanosoma brucei; assay: Mean survival dose (2.5 mg/kg) after intraperitoneal administration once a day for 3 days in mouse infected with Trypanosoma brucei (EATRO Lab 110); assay type: functional
Procedure, shortened: as §2

[20] = tested on: Mus musculus; assay: Ratio of number of cured to that of total after intraperitoneal administration (2.5 mg/kg) once a day for 3 days in mouse infected with Trypanosoma brucei (EATRO Lab 110); (0/3 of animals were cured); assay type: functional, organism-based
[21] = tested on: Mus musculus; assay: Ratio of number of cured to that of total after intraperitoneal administration (2.5 mg/kg) once a day for 3 days in mouse infected with Trypanosoma brucei (EATRO Lab 110); (1/3 of animals were cured); assay type: functional, organism-based
[22] = tested on: Mus musculus; assay: Ratio of number of cured to that of total after intraperitoneal administration (25 mg/kg) once a day for 3 days in mouse infected with Trypanosoma brucei (EATRO Lab 110); (3/3 of animals were cured); assay type: functional, organism-based
[23] = tested on: Mus musculus; assay: Ratio of number of cured to that of total after intraperitoneal administration (5.0 mg/kg) once a day for 3 days in mouse infected with Trypanosoma brucei (EATRO Lab 110); (2/3 of animals were cured); assay type: functional, organism-based
[24] = tested on: Mus musculus; assay: Ratio of number of cured to that of total after intraperitoneal administration (1.0 mg/kg) once a day for 3 days in mouse infected with Trypanosoma brucei (EATRO Lab 110);(0/3 of animals were cured); assay type: functional, organism-based

SMILES	IC50 [1] [nM]	DNA binding [2] [°C]	DNA binding [3] [°C]	IC50 [4] [nM]	IC50 [5] [nM]	IC50 [6] [nM]	also measured
O=C(Nc1ccc(C2=NCCN2)cc1)C1C[C@H]1C(=O)Nc1ccc(C2=NCCN2)cc1 (stereo not given in full)	> 1000	6	9.6	> 1000	810	440	
N=C(N)c1ccc(NC(=O)c2cccc(C(=O)Nc3ccc(C(=N)N)cc3)n2)cc1	> 1000	7.1	15.9	> 1000	> 1000	> 1000	
c1cc(N2CCN(c3ccc(C4=NCCN4)cc3)CC2)ccc1C1=NCCN1	13	15	19.4	18.5	100	13.5	Ratio [7]: Active; Ratio [8]: inactive; Ratio [9]: inactive; Ratio [10]: Active; MSD [11]: 10.3 days; Ratio [12]: Active; MSD [13]: 19.7 days
CCCCNC(=N)c1ccc(N2CCCN(c3ccc(C(=N)NCCCC)cc3)CC2)cc1		11.8	13.3	180	78	79	
c1cc(N2CCCN(c3ccc(C4=NCCN4)cc3)CC2)ccc1C1=NCCN1	155	15	24	27.5	23	52	MSD [14]: 14 days; Ratio [8]: inactive; Ratio [15]: Active; Ratio [16]: inactive; Ratio [17]: Partially active; MSD [18]: 7.7 days; MSD [19]: 4.3 days; Ratio [20]: inactive; MSD [11]: 4.7 days
N=C(NC1CC1)c1ccc(N2CCCN(c3ccc(C(=N)NC4CC4)cc3)CC2)cc1		15.3	23.6	870	850	810	
CC(C)(C)/N=C(\N)c1ccc(N2CCCN(c3ccc(/C(N)=N/C(C)(C)C)cc3)CC2)cc1		4.1	7.4	> 1000	> 1000	> 1000	
N=C(NCCO)c1ccc(N2CCCN(c3ccc(/C(N)=N/CCO)cc3)CC2)cc1		11.1	14.7	> 1000	> 1000	> 1000	
N=C(N)c1ccc(N2CCCN(c3ccc(C(=N)N)cc3)CC2)cc1	7.1	15	23.1	2.15	3.3	2.71	Ratio [21]: Partially active; Ratio [22]: Active; Ratio [23]: Partially active; MSD [18]: 12 days; MSD [19]: 16.5 days; Ratio [10]: Active; MSD [11]: 8.3 days; Ratio [24]: inactive
C(=C1CCN(Cc2ccc(C3=NCCN3)cc2)CC1)c1ccc(C2=NCCN2)cc1	265	17	19.4	540	90	465	
CC(C)/N=C(\N)c1ccc(N2CCCN(c3ccc(/C(N)=N/C(C)C)cc3)CC2)cc1		13.8	20	> 1000	125	900	

Now from value to molecule, other results behind:

IC50 [1] [nM]	DNA binding [2] [°C]	DNA binding [3] [°C]	IC50 [4] [nM]	IC50 [5] [nM]	IC50 [6] [nM]	SMILES	also measured
15	9.9	14.1	86	79	85	c1cc(C2=NCCN2)ccc1CC1CCCN(c2ccc(C3=NCCN3)cc2)C1 (stereo not given)	
88	12	15.5	71	84	84	C(=C1\CCCN(c2ccc(C3=NCCN3)cc2)C1)/c1ccc(C2=NCCN2)cc1	
15.5	11.1	20.3	9.4	0.17	45	N=C(N)c1ccc(OC[C@@H]2C[C@H]2COc2ccc(C(=N)N)cc2)cc1	
155	21	33.9	169	88	185	c1cc(C2=NCCN2)ccc1CC1CCN(c2ccc(C3=NCCN3)cc2)CC1	
3.2	11.1	20.6	0.8	5	3.1	N=C(N)c1ccc(OCCCCCOc2ccc(C(=N)N)cc2)cc1 [PENTAMIDINE]	
